Reference: ChEMBL document CHEMBL1124024, “Crystal structures and pharmacologic activities of 1,4-dihydropyridine calcium channel antagonists of the isobutyl methyl 2,6-dimethyl-4-(substituted phenyl)-1,4-dihydropyridine-3,5-dicarboxylate (nisoldipine) series” (J Med Chem, 1988)

What was measured:
[1] = molecular target: Voltage-gated L-type calcium channel (Cavia porcellus); experiment: Inhibition of [3H]nitrendipine binding to guinea pig ileal longitudinal smooth muscle
Cavia porcellus = species: Cavia porcellus; experiment: Inhibition of tonic (slow) component of K+ depolarization response in guinea pig ileal longitudinal smooth muscle; assay type: functional; settings: Muscle tissue
Method in brief: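 Longitudinal strips of terminal ileum from male guinea pigs (300-500 g) held in aerated physiologic saline under 500 mg resting tension, with isotonic recording. A control maximal response to 80 mM KCl depolarizing saline was taken, followed by washout and 30-min re-equilibration. Antagonist was then equilibrated for 30 min and the K+ response measured again. One concentration per tissue; contraction read in mm from baseline.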

| Structure (SMILES) | IC50 [1] | IC50 (Cavia porcellus) |
| --- | --- | --- |
| CO/C(O)=C1\C(C)=NC(C)=C(C(=O)OCC(C)C)C1c1cccc(OC)c1 (configuration not stated) | 2.3 nM | 7.1 nM |
| CO/C(O)=C1\C(C)=NC(C)=C(C(=O)OCC(C)C)C1c1ccc(Cl)cc1 (configuration not stated) | 2.8 nM | 27 nM |
| CO/C(O)=C1\C(C)=NC(C)=C(C(=O)OCC(C)C)C1c1ccc(F)cc1 (configuration not stated) | 1.5 nM | 6.8 nM |
| CO/C(O)=C1\C(C)=NC(C)=C(C(=O)OCC(C)C)C1c1cccc(C(F)(F)F)c1 (configuration not stated) | 0.14 nM | 15 nM |

Compounds with a lower IC50 (Cavia porcellus), results first:

| IC50 [1] | IC50 (Cavia porcellus) | Structure (SMILES) |
| --- | --- | --- |
| 0.0081 nM | 0.59 nM | CO/C(O)=C1\C(C)=NC(C)=C(C(=O)OCC(C)C)C1c1cccc([N+](=O)[O-])c1 (configuration not stated) |
| 0.027 nM | 2.1 nM | CO/C(O)=C1\C(C)=NC(C)=C(C(=O)OCC(C)C)C1c1ccccc1C(F)(F)F (configuration not stated) |
| 0.25 nM | 3.3 nM | CO/C(O)=C1\C(C)=NC(C)=C(C(=O)OCC(C)C)C1c1ccccc1 (configuration not stated) |
| 0.013 nM | 0.27 nM | CO/C(O)=C1\C(C)=NC(C)=C(C(=O)OCC(C)C)C1c1cccc(C#N)c1 (configuration not stated) |
| – | 0.22 nM | CO/C(O)=C1\C(C)=NC(C)=C(C(=O)OCC(C)C)C1c1ccccc1[N+](=O)[O-] (configuration not stated) |
